Experimental data published in ChEMBL document CHEMBL1121630, “Prostaglandin analogues possessing antinidatory effects. 1. Modification of the omega chain” (1980).

Organism: Rattus norvegicus
Assay: Antinidatory effect was measured in rat relative to that of prostaglandin F2 alpha.
Type: functional
Method in brief: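 Mated Wistar female rats (9 weeks, 180–200 g); sperm in vaginal smear marked day 0. Analogues in 10% EtOH–0.4% Tween 80 in saline (1 mg/mL stock, diluted with saline), given sc twice daily on days 3–5 at three to eight doses, 5–20 rats per dose. Killed day 11; no implantation site = effective. ED50 by Litchfield-Wilcoxon, expressed relative to PGF2α.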

Compound | Activity
COC(=O)CCC/C=C\C[C@@H]1[C@@H](/C=C/[C@@H](O)CC(=O)c2ccccc2)[C@H](O)C[C@@H]1O | 40
COC(=O)CCC/C=C\C[C@@H]1[C@@H](/C=C/[C@@H](O)C#Cc2ccc(Cl)cc2)[C@H](O)C[C@@H]1O | 1
COC(=O)CCC/C=C\C[C@@H]1[C@@H](/C=C/[C@@H](O)CC(=O)c2ccc(Cl)cc2)[C@H](O)C[C@@H]1O | 8
COC(=O)CCC/C=C\C[C@@H]1[C@@H](/C=C/[C@@H](O)C[Si](C)(C)c2ccccc2)[C@H](O)C[C@@H]1O | <1
COC(=O)CCC/C=C\C[C@@H]1[C@@H](/C=C/[C@@H](O)CC(=O)Oc2ccccc2)[C@H](O)C[C@@H]1O | <1
COC(=O)CCC/C=C\C[C@@H]1[C@@H](/C=C/[C@@H](O)c2ccccc2OC)[C@H](O)C[C@@H]1O | <2
COC(=O)CCC/C=C\C[C@@H]1[C@@H](/C=C/[C@@H](O)CC(=O)c2cccc(Cl)c2)[C@H](O)C[C@@H]1O | 10
COC(=O)CCC/C=C\C[C@@H]1[C@@H](/C=C/[C@@H](O)c2cc3ccccc3s2)[C@H](O)C[C@@H]1O | 40
COC(=O)CCC/C=C\C[C@@H]1[C@@H](/C=C/[C@@H](O)C2(Sc3ccccc3)CC2)[C@H](O)C[C@@H]1O | <2
COC(=O)CCC/C=C\C[C@@H]1[C@@H](/C=C/[C@@H](O)C#Cc2cccc(Cl)c2)[C@H](O)C[C@@H]1O | 40
COC(=O)CCC/C=C\C[C@@H]1[C@@H](/C=C/[C@@H](O)C(Oc2ccccc2)C(=O)OC)[C@H](O)C[C@@H]1O (stereo partly specified) | <4
COC(=O)CCC/C=C\C[C@@H]1[C@@H](/C=C/[C@@H](O)C#Cc2ccccc2)[C@H](O)C[C@@H]1O | 40
COC(=O)CCC/C=C\C[C@@H]1[C@@H](/C=C/[C@@H](O)C2C=Cc3ccccc32)[C@H](O)C[C@@H]1O (stereo partly specified) | <5
COC(=O)CCC/C=C\C[C@@H]1[C@@H](/C=C/[C@@H](O)C#COc2ccccc2)[C@H](O)C[C@@H]1O | <2
COC(=O)CCC/C=C\C[C@@H]1[C@@H](/C=C/[C@@H](O)CSC2=CCCCC2)[C@H](O)C[C@@H]1O | 10
COC(=O)CCC/C=C\C[C@@H]1[C@@H](/C=C/[C@@H](O)c2cc3ccccc3o2)[C@H](O)C[C@@H]1O | 100
